Measurements: ChEMBL document CHEMBL5506039, “Discovery and Optimization of Tambjamines as a Novel Class of Antileishmanial Agents” (J Med Chem, 2024)
Calls of active or inactive are those of the source. The rule behind the calls is not given here.

Key:
[1] = Metabolic stability in pre-warmed pooled human liver microsomes assessed as half life at 1 uM measured upto 60 mins by LC-MS analysis; type: ADME, Microsome
Procedure, shortened: (§1)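 Compound at 1 μM final with 0.5 mg/mL pooled human or mouse liver microsomes, 1.3 mM NADP and 3.3 mM MgCl₂ in 100 mM potassium phosphate, pH 7.4. Reaction started with 1 U/mL G6PD at 37 °C with shaking.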

Leishmania mexicana [2] = experiment: (§2) Antileishmanial activity against Leishmania mexicana MNYC/BZ/62/M379 amastigotes expressing red-shifted firefly luciferase from integrated ribosomal (28S) RNA locus infected in mouse J774.A1 cells assessed as parasite survival at 0.1 uM measured after 96 hrs by luminescence based analysis relative to control; type: functional; settings: MNYC/BZ/62/M379, J774.A1
Leishmania mexicana [3] = experiment: Antileishmanial activity against Leishmania mexicana amastigotes expressing red-shifted firefly luciferase from integrated ribosomal (28S) RNA locus infected in female BALB/c mouse assessed as retardation of lesion progression by measuring reduction in footpad lesion at 40 mg/kg/day, po …; type: functional, organism-based; settings: time 20-29 day
[4] = Cytotoxicity against mouse J774.A1 cells assessed as cell survival at 0.1 uM measured after 96 hrs by SYBR Green II dye based analysis relative to control; type: toxicity; settings: read-out: Survival
Procedure, shortened: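 Uninfected J774A.1 mouse macrophages were plated at 1 × 10⁴ cells/well in DMEM with 10% heat-inactivated FBS and left 3 h at 37 °C to reattach. Compounds were added from DMSO, and analogues were screened at 0.1 μM. After 96 h at 37 °C in 5% CO₂, medium was removed. SYBR Green II (1:1000 in 1% Triton/PBS) was added for 1 h in the dark at room temperature, and fluorescence was read at Ex 485/Em 535 as a DNA-content measure of viability.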

[5] = Therapeutic index, ratio of EC50 for mouse J774.A1 cells to EC50 for antileishmanial activity against Leishmania mexicana MNYC/BZ/62/M379 amastigotes expressing red-shifted firefly luciferase from integrated ribosomal (28S) RNA locus infected in mouse J774.A1 cells; type: toxicity, cell-based; settings: read-out: TI
HepG2 = experiment: Cytotoxicity against human HepG2 cells assessed as inhibition of cell growth incubated for 48 hrs by MTT assay; type: toxicity, cell-based
Procedure, shortened: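 HepG2 cells, 2.5 × 10⁴/well in supplemented complete MEM, settled overnight at 37 °C, 5% CO₂. Compounds given as 11 duplicate 1.6-fold dilutions, 10 to 0.15 μg/mL, for 48 h. MTT added for 1 h in the dark at room temperature, formazan dissolved in acidified isopropanol, absorbance read. Triplicate runs; IC50 by sigmoidal variable-slope regression.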

Leishmania mexicana [6] = experiment: Antileishmanial activity against Leishmania mexicana amastigotes expressing red-shifted firefly luciferase from integrated ribosomal (28S) RNA locus infected in female BALB/c mouse assessed as retardation of lesion progression by measuring reduction in luminescence signal over infected footpad at …; type: functional, organism-based; settings: dose 40.0 mg/kg/day, route po, time 20-29 day
Leishmania mexicana [7] = experiment: Antileishmanial activity against Leishmania mexicana MNYC/BZ/62/M379 amastigotes expressing red-shifted firefly luciferase from integrated ribosomal (28S) RNA locus infected in mouse J774.A1 cells assessed as reduction in parasite survival measured after 96 hrs by luminescence based analysis; type: functional, organism-based; settings: MNYC/BZ/62/M379, J774.A1, 96 h
Procedure, shortened: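 J774A.1 macrophages infected with stationary-phase luciferase-expressing promastigotes at 10:1 parasites:macrophage, overnight at 37 °C, 5% CO₂. Non-internalized parasites washed off and 1 × 10⁴ cells/well replated in MEM/10% HI-FBS. Compounds in DMSO added as serial 3-fold dilutions (typically 10 μM–1 nM) for 96 h. Luciferase luminescence read; EC50 from log-transformed sigmoidal variable-slope fit. Mean ± SD of ≥2 independent experiments.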

[8] = Cytotoxicity against mouse J774.A1 cells assessed as reduction in cell survival measured after 96 hrs by SYBR Green II dye based analysis; type: toxicity
Procedure, shortened: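 Uninfected J774A.1 macrophages, 1 × 10⁴ cells/well in DMEM/10% HI-FBS, reattached 3 h, then exposed to compounds for 96 h. DNA content read after lysis with SYBR Green II (1:1000 in 1% Triton/PBS), 1 h dark at room temperature, fluorescence Ex 485/Em 535.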

[9] = AUC (0 to infinity) in male ICR-CD1 mouse plasma at 40 mg/kg, po administered as single dose and measured upto 72 hrs; type: ADME, organism-based; settings: in vivo
Procedure, shortened: (§3)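 Oral (intragastric) single dose, formulated in 50% PEG-400:50% sterile water, given to male ICR-CD1 mice (23–28 g), three per time point. Terminal cardiac-puncture blood (heparinized) and liver taken at 0, 0.5, 1, 2, 4, 8, 24, 30, 48, 54 and 72 h. Plasma separated by centrifugation at 4 °C. Samples held at −80 °C before drug quantitation and PK parameter calculation.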

[10] = Apparent elimination half life in male ICR-CD1 mouse liver at 40 mg/kg, po administered as single dose and measured upto 72 hrs; type: ADME, organism-based; settings: in vivo; procedure, shortened: as §3
[11] = Tmax in male ICR-CD1 mouse liver at 40 mg/kg, po administered as single dose and measured upto 72 hrs; type: ADME, organism-based; settings: in vivo; procedure, shortened: as §3
[12] = AUC (0 to last) in male ICR-CD1 mouse plasma at 40 mg/kg, po administered as single dose and measured upto 72 hrs; type: ADME, organism-based; settings: in vivo; procedure, shortened: as §3
[13] = Mutagenicity in Salmonella typhimurium […] assessed as increase in revertant rate upto 10 uM incubated for 96 hrs in absence of S9 fraction by AMES test; type: toxicity; settings: salmonella enterica subsp. enterica serovar typhimurium, s9, 96 h
Procedure, shortened: (§4)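 96-well Ames format: overnight 37 °C cultures of TA98 and TA100 mixed with exposure medium, with or without S9. Compound tested up to 10 μM, plates incubated 96 h at 37 °C and positive wells over background scored visually. Positive controls were 2-aminoanthracene (with S9) and 4-nitroquinoline N-oxide plus 2-nitrofluorene (without S9).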

[14] = Apparent elimination half life in male ICR-CD1 mouse plasma at 40 mg/kg, po administered as single dose and measured upto 72 hrs; type: ADME, organism-based; settings: in vivo; procedure, shortened: as §3
[15] = Extrapolated AUC in male ICR-CD1 mouse plasma at 40 mg/kg, po administered as single dose and measured upto 72 hrs; type: ADME, organism-based; settings: in vivo; procedure, shortened: as §3
[16] = AUC (0 to infinity) in male ICR-CD1 mouse liver at 40 mg/kg, po administered as single dose and measured upto 72 hrs; type: ADME, organism-based; settings: in vivo; procedure, shortened: as §3
[17] = Mutagenicity in Salmonella typhimurium TA100 assessed as increase in revertant rate upto 10 uM incubated for 96 hrs in presence of S9 fraction by AMES test; type: toxicity, subcellular; settings: salmonella enterica subsp. enterica serovar typhimurium, s9, 96 h; procedure, shortened: as §4
[18] = Tmax in male ICR-CD1 mouse plasma at 40 mg/kg, po administered as single dose and measured upto 72 hrs; type: ADME, organism-based; settings: in vivo; procedure, shortened: as §3
[19] = Cmax in male ICR-CD1 mouse liver at 40 mg/kg, po administered as single dose and measured upto 72 hrs; type: ADME, organism-based; settings: in vivo; procedure, shortened: as §3
[20] = Mutagenicity in Salmonella typhimurium […] assessed as increase in revertant rate upto 10 uM incubated for 96 hrs in presence of S9 fraction by AMES test; type: toxicity, subcellular; settings: salmonella enterica subsp. enterica serovar typhimurium, s9, 96 h; procedure, shortened: as §4
[21] = AUC (0 to last) in male ICR-CD1 mouse liver at 40 mg/kg, po administered as single dose and measured upto 72 hrs; type: ADME, organism-based; settings: in vivo; procedure, shortened: as §3
[22] = Metabolic stability in pre-warmed pooled mouse liver microsomes assessed as half life at 1 uM measured upto 60 mins by LC-MS analysis; type: ADME, Microsome; procedure, shortened: as §1
[23] = Cmax in male ICR-CD1 mouse plasma at 40 mg/kg, po administered as single dose and measured upto 72 hrs; type: ADME, organism-based; settings: in vivo; procedure, shortened: as §3
Leishmania mexicana [24] = experiment: as §2, with “assessed as inhibition of parasite growth” for “assessed as parasite survival”, “of parasite growth at 0.1” for “as parasite survival at 0.1”; type: functional; settings: MNYC/BZ/62/M379, J774.A1, read-out: INH
[25] = Extrapolated AUC in male ICR-CD1 mouse liver at 40 mg/kg, po administered as single dose and measured upto 72 hrs; type: ADME, organism-based; settings: in vivo; procedure, shortened: as §3
[26] = Mutagenicity in Salmonella typhimurium TA100 assessed as increase in revertant rate upto 10 uM incubated for 96 hrs in absence of S9 fraction by AMES test; type: toxicity; settings: salmonella enterica subsp. enterica serovar typhimurium, s9, 96 h; procedure, shortened: as §4

SMILES | half-life at 1 µM [1] [h] | survival at 0.1 µM (Leishmania mexicana [2]) [%] | Activity (Leishmania mexicana [3]) | viability at 96 h, 0.1 µM [4] [%] | selectivity ratio [5] | IC50 (HepG2) [nM] | Activity (Leishmania mexicana [6]) | EC50 (Leishmania mexicana [7]) [nM] | EC50 at 96 h [8] [nM] | other results
CCC1=C(CC)/C(=C/N[C@H]2CC[C@H](C)CC2)N=C1c1ccc[nH]1.Cl | 0.388 | 17.1 | Active | 87.8 | 19 | 15900 | Active | 73.3 | 1420 | 
CCc1ccc(C2=N/C(=C\NC3CCCCCC3)C(C)=C2C)[nH]1.Cl | > 1 | 3.7 | Active | 71.2 | 28 | 2990 | Active | 40.9 | 1140 | AUC [9]: 206250 ng·h/mL; betat1/2(app) [10]: > 36 h; Tmax [11]: 2 h; AUClast [12]: 2421 ng·h/mL; Activity [13]: Non-Toxic; betat1/2(app) [14]: > 72 h; %AUCextra [15]: 98.8%; AUC [16]: 23043 ng·h/mL; Activity [17]: Non-Toxic; Tmax [18]: 0 h; Cmax [19]: 3667 ng/mL; Activity [20]: Non-Toxic; AUClast [21]: 22982 ng·h/mL; half-life at 1 µM [22]: > 1 h; Cmax [23]: 35 ng/mL; percent inhibition of parasite growth at 0.1 µM (Leishmania mexicana [24]): > 96%; %AUCextra [25]: 0.262%; Activity [26]: Non-Toxic
